Consider 33 compounds from ChEMBL document CHEMBL4340565, “First-generation structure-activity relationship studies of 2,3,4,9-tetrahydro-1H-carbazol-1-amines as CpxA phosphatase inhibitors” (Bioorg Med Chem Lett, 2019).

Data set [1] can be described thus: Inhibition of CpxA in Escherichia coli harboring lacZ reporter gene assessed as activation of CpxR incubated for 5 hrs by beta-galactosidase assay. In outline: (§1)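 Read-out is a CpxR-responsive lacZ reporter in a modified E. coli strain, measured as beta-galactosidase activity. Where potency is given it is an EC50. Values are mean ± SEM of at least three separate experiments, each run in triplicate. Compounds showing cytotoxicity or general stress-response activation were not scored.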
On the technique in general: In a reporter assay the amount or activity of a reporter protein is the signal.

Data set [2] concerns Escherichia coli. As to the kind of experiment: Inhibition of CpxA phosphatase activity in Escherichia coli assessed as increase in the ratio of CpxR-P to CpxR at 10 uM incubated for 5 hrs by densitometric method. The gist of the method:
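Wild-type and ΔcpxA E. coli were grown in medium with 0.4% glucose, with 0 or 10 μM compound. CpxR phosphorylation was resolved by Phos-Tag gel and Western blot. His6CpxR incubated with 0 or 20 mM acetyl phosphate served as a marker. The CpxR-P:CpxR ratio was quantified by densitometry, as average and standard deviation of 5 independent experiments.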

Data set [3] is described as follows: Drug uptake in Escherichia coli BW25113 at 16 to 128 ug/ml incubated for 1 to 40 mins by UHPLC-Q/TOF analysis. Type of data set: ADME. In outline: (§2)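 Isogenic E. coli strains: wild-type efflux or TolC-deficient (efflux-deficient), each with or without an arabinose-induced large outer-membrane pore (hyperporinated). Cells were incubated with increasing compound concentrations. Intracellular accumulation was measured by mass spectrometry after 1 and 40 min.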

Data set [4] in a line: Drug uptake in Escherichia coli BW25113 harboring tolC deletion mutant at 16 to 128 ug/ml incubated for 1 to 40 mins by UHPLC-Q/TOF analysis. The data set is classed as ADME. The gist of the method:
as §2

Data set [5] has as its system Escherichia coli. Put plainly: Inhibition of CpxA in Escherichia coli harboring lacZ reporter gene assessed as activation of CpxR up to 80 uM incubated for 5 hrs by beta-galactosidase assay. The gist of the method:
as §1

Data set [6] is described as follows: Drug uptake in Escherichia coli BW25113 deltatolCygiBCattTn7::mini-Tn7T-Kmr-araC-ParaBAD-fhuAdeltaCdelta4L at 16 to 128 ug/ml incubated for 1 to 40 mins by UHPLC-Q/TOF analysis. The data set is classed as ADME. In outline: as §2
Data set [7] is described as follows: Drug uptake in Escherichia coli BW25113 attTn7::mini-Tn7T-Kmrr-araC-ParaBAD-fhuAdeltaCdelta4L at 16 to 128 ug/ml incubated for 1 to 40 mins by UHPLC-Q/TOF analysis. The data set is classed as ADME. The gist of the method:
as §2

Calls of active or inactive are those of the source. The rule behind the calls is not given here.

The term EC50 denotes the concentration at which the effect is half-maximal. As to `O=[N+]([O-])c1ccc2[nH]c3c(c2c1)CCCC3`, the EC50 in data set [1] (read-out: EC50) was greater than 160 µM.

With `N[C@@H]1CCCc2c1[nH]c1ccc(F)cc21`, in data set [1] (read-out: EC50), the EC50 was found to be 3.5 µM. In data set [2], the inhibition entry is “Active”. Turning to `CC(N)c1cc2cc(Br)ccc2[nH]1` (stereo not given), in data set [1] (read-out: EC50), the 50% effective concentration (EC50) was 44.2 µM. On the same count and under the same terms, in the case of `N[C@H]1CCCc2c1[nH]c1ccc(F)cc21` it was greater than 100 µM. Turning to `N[C@@H]1CCCc2c1[nH]c1cc(F)c(F)cc21`, the EC50 in data set [1] (read-out: EC50) worked out at 1.1 µM. The same measure, in the same setting: in the case of `NCc1cc2cc(F)ccc2[nH]1` it was 79.5 µM. Regarding `Fc1ccc2[nH]c3c(c2c1)CCCC3`, the Drug uptake entry is on record as “Active” in data set [3] and “Not Active” in data set [4]. For the compound `OC1CCCc2c1[nH]c1ccccc21` (stereo not given), in data set [1] (read-out: EC50), the EC50 was greater than 100 µM. For the compound `CC(C)[C@@H](N)C(=O)Nc1ccc(F)c(F)c1`, the inhibition result in data set [5] is “inactive”. Regarding `CC(C)[C@@H](N)C(=O)Nc1ccc(F)cc1`, the inhibition entry in data set [5] is “inactive”. Consider `CCC(C)[C@@H](N)C(=O)Nc1ccc(F)cc1` (stereo not given in full), for which, in data set [5], the inhibition result was “inactive”. Still for that read-out and setting: to `C[C@@H](N)C(=O)Nc1ccc(F)c(F)c1` belongs “inactive”. In the case of `C[C@@H](N)C(=O)Nc1ccc(F)cc1`, the inhibition result in data set [5] was “inactive”. For `N[C@H](Cc1ccccc1)C(=O)Nc1ccc(F)cc1`, the inhibition result in data set [5] was “inactive”. As to `NC1CCCc2c1[nH]c1ccc(Cl)cc21` (racemic), in data set [1] (read-out: EC50), the EC50 was 10.9 µM. Turning to `NC1CCCc2c1[nH]c1cc(C(F)(F)F)ccc21` (racemic), the EC50 entry in data set [1] is “Nd(Toxic)”. As for `Cc1ccc2[nH]c3c(c2c1)CCCC3N` (racemic), the EC50 in data set [1] (read-out: EC50) was 34.1 µM. The same measure, in the same setting: in the case of `NC1CCCc2c1[nH]c1ccc(C(=O)O)cc21` (racemic) it was greater than 100 µM.

Regarding `NC1CCCc2c1[nH]c1ccc(Br)cc21` (racemic), in data set [1], the EC50 entry was “Nd(Toxic)”. With `COc1ccc2[nH]c3c(c2c1)CCCC3N` (racemic), in data set [1] (read-out: EC50), the EC50 was greater than 100 µM. On the same count and under the same terms, in the case of `COC(=O)c1ccc2[nH]c3c(c2c1)CCCC3N` (racemic) it was greater than 100 µM; in that of `NC1CCCc2c1[nH]c1ccc(S(N)(=O)=O)cc21` (racemic), greater than 100 µM. In the case of `NC1CCCc2c1[nH]c1c(F)cccc21` (racemic), the EC50 in data set [1] (read-out: EC50) amounted to 56.8 µM. Consider `NC1CCCc2c1[nH]c1cccc(C(F)(F)F)c21` (racemic), for which, in data set [1] (read-out: EC50), the EC50 is greater than 100 µM.

In the case of `NC1CCCc2c1[nH]c1c(C(F)(F)F)cccc21` (racemic), in data set [1] (read-out: EC50), the EC50 was greater than 100 µM. With `NC1CCCc2c1[nH]c1cc(F)c(F)cc21` (racemic), in data set [1] (read-out: EC50), the EC50 amounted to 2.7 µM. Take `NC1CCCc2c1[nH]c1ccc(F)cc21` (racemic): the Drug uptake entry in data set [3], in data set [6], in data set [7] and in data set [4] was “Active” each time. In addition, the EC50 in data set [1] (read-out: EC50) was found to be 7.7 µM. On to `NC1CCCc2c1[nH]c1cccc(F)c21` (racemic), for which the EC50 in data set [1] (read-out: EC50) was determined as 65.9 µM. On to `NC1CCCc2c1[nH]c1cc(F)ccc21` (racemic), for which the EC50 in data set [1] (read-out: EC50) was 11.9 µM. For `NC1CCCc2c1[nH]c1ccc([N+](=O)[O-])cc21` (racemic), the EC50 in data set [1] (read-out: EC50) is 24.8 µM. In data set [2], the inhibition result is “Active”. On to `NC1CCCc2c1[nH]c1ccc(C(F)(F)F)cc21` (racemic), for which the EC50 in data set [1] (read-out: EC50) came to 23.1 µM. With `N#Cc1ccc2[nH]c3c(c2c1)CCCC3N` (racemic), the EC50 in data set [1] (read-out: EC50) is greater than 100 µM. The same measure, in the same setting: in the case of `NC1CCCc2c1[nH]c1ccccc21` (racemic) it was 30.2 µM.
